We go through 5 compounds from ChEMBL document CHEMBL3525897, “Metabolism and quantification of [(18)F]DPA-714, a new TSPO positron emission tomography radioligand” (Drug Metab Dispos, 2013).

The structures appear in SMILES notation.

The nature of series [1]: Retention time of the compound by LC-MS analysis. The class given is physicochemical. The method, boiled down:
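Separation of DPA-714 and its metabolites by LC-MS on reverse-phase Atlantis C18 column (2.1x150 mm) with electrospray ionization.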

The test system of a further series is Liver microsome. Kind of series: Drug level in Sprague-Dawley rat liver microsomes treated with DPA-714 after 15 to 60 mins by LC-MS/MS analysis. In general terms: Liver microsomes are a subcellular fraction often used to study metabolism.
The nature of series [2]: Biodistribution in baboon heart at 276 +/- 60 MBq, iv up to 90 mins by PET analysis. The class given is ADME, organism-based. The settings on record: papio anubis, in vivo, 1.5 h. The method, boiled down:
(§1)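 Whole-body PET (HR+) in male Papio anubis baboons after i.v. 276 ± 60 MBq (4.8 ± 2.1 nmol) [18F]DPA-714. 2D transmission scans for attenuation correction. 3D emission scans of 1 to 4 min per bed step, acquired up to 90 min post-injection. Uptake reported as SUVmax.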

The nature of series [3]: Biodistribution in baboon duodenum at 276 +/- 60 MBq, iv by PET analysis. The settings on record: papio anubis, in vivo. The class given is ADME, organism-based. The method, boiled down:
as §1

A short description of series [4]: Drug metabolism in baboon assessed as compound remaining measured at 30 mins by radio-HPLC analysis. The class given is ADME, organism-based. The settings on record: papio anubis, in vivo; read-out: Stability. The method, boiled down:
(§2)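 Isoflurane-anaesthetized baboons, 6 PET experiments. Arterial femoral plasma sampled 0-120 min and centrifuged at 4°C, then deproteinated with acetonitrile; pellet radioactivity counted and treated as metabolite. Supernatant run on radio-HPLC (C18 preparative, 0.1% TFA water/acetonitrile 20-80% over 10 min, 5 mL/min). Counts decay-corrected to injection. Parent fraction as % total; data fitted to two exponentials; mean ± sd.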

Series [5] is described as follows: Biodistribution in baboon spleen at 276 +/- 60 MBq, iv up to 90 mins by PET analysis. The class given is ADME, organism-based. The settings on record: papio anubis, in vivo, 1.5 h. The method, boiled down: as §1
Series [6] in a line: Metabolic stability of the compound in baboon plasma at 20 kBq/ml at 37 degC by radio-HPLC analysis. The class given is ADME, cell-free. The settings on record: papio anubis. The method, boiled down:
(§3)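 Plasma spiked with 20 kBq/mL [18F]DPA-714, triplicate. Extracted with acetonitrile at time zero, or after incubation at 37°C (190 min for baboon plasma). Parent peak area measured by radio-HPLC.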

Series [7] can be described thus: Retention time in baboon plasma by radio-HPLC analysis. The class given is ADME, cell-free. The settings on record: papio anubis. The method, boiled down: as §2
Series [8] is described as follows: Biodistribution in Sprague-Dawley rat thighbone cortex at 32.1 +/- 2.8 MBq, iv measured at 120 mins by radio-HPLC analysis. It is filed as ADME, organism-based, Bone element. Conditions: 32.1 MBq; call rule not given here. The method, boiled down: (§4)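 Male Sprague-Dawley rats (250-300 g) given 32.1 ± 2.8 MBq [18F]DPA-714 by tail vein and decapitated 120 min later. Brain sonicated twice in acetonitrile on ice, extracts pooled and concentrated. Plasma acetonitrile-deproteinated. Parent and radiometabolites separated by radio-HPLC (C18, 0.1% TFA water/acetonitrile gradient 20-80% B). Expressed as %ID/g. Thighbone cortex and marrow also counted. Mean ± sd of 2 experiments, 2 rats each.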

Series [9] in a line: Biodistribution in Sprague-Dawley rat bone marrow at 32.1 +/- 2.8 MBq, iv measured at 120 mins by radio-HPLC analysis. It is filed as ADME, organism-based. The settings on record: 32.1 MBq. The method, boiled down:
as §4

The nature of series [10]: Half life in baboon by radio-HPLC analysis. The class given is ADME, organism-based. The settings on record: papio anubis, in vivo. The method, boiled down: as §2
Series [11] is described as follows: Drug metabolism in baboon assessed as compound remaining measured at 120 mins by radio-HPLC analysis. It is filed as ADME, organism-based. Conditions: papio anubis, in vivo; read-out: Stability. The method, boiled down:
as §2

A short description of series [12]: Biodistribution in baboon vertebral bodies at 276 +/- 60 MBq, iv up to 90 mins by PET analysis. The class given is ADME, organism-based. Conditions: papio anubis, in vivo, 1.5 h. The method, boiled down:
as §1

Series [13] is described as follows: Biodistribution in baboon urinary bladder at 276 +/- 60 MBq, iv up to 90 mins by PET analysis. It is filed as ADME, organism-based. Conditions: papio anubis, in vivo, 1.5 h. The method, boiled down: as §1
Series [14] can be described thus: Biodistribution in Sprague-Dawley rat brain at 32.1 +/- 2.8 MBq, iv measured at 120 mins by radio-HPLC analysis. It is filed as ADME, organism-based. Conditions: 32.1 MBq. The method, boiled down:
as §4

A short description of series [15]: Biodistribution in baboon liver at 276 +/- 60 MBq, iv up to 90 mins by PET analysis. The settings on record: papio anubis, in vivo, 1.5 h. The class given is ADME, organism-based. The method, boiled down:
as §1

Series [16] is described as follows: Biodistribution in baboon parotid gland at 276 +/- 60 MBq, iv up to 90 mins by PET analysis. Conditions: papio anubis, in vivo, 1.5 h. The class given is ADME, organism-based. The method, boiled down:
as §1

The nature of series [17]: Ratio of drug level in brain to plasma in Sprague-Dawley rat at 32.1 +/- 2.8 MBq, iv measured at 120 mins by radio-HPLC analysis. The class given is ADME, organism-based. Conditions: brain and plasma, 32.1 MBq, read-out: BPR. The method, boiled down: as §4
Series [18] can be described thus: Biodistribution in Sprague-Dawley rat plasma at 32.1 +/- 2.8 MBq, iv measured at 120 mins by radio-HPLC analysis. Conditions: 32.1 MBq. It is filed as ADME, organism-based. The method, boiled down:
as §4

The nature of series [19]: Half life in baboon by SPE method. The class given is ADME, organism-based. The settings on record: papio anubis, in vivo. The method, boiled down:
(§5)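 Baboon arterial plasma, five samples per animal, n=3. 200 μL diluted to 400 μL with 4% HCl and loaded on HLB SPE cartridge. Washed with water, then 35/65 acetonitrile/water; parent eluted with acetonitrile. All fractions and cartridge counted. Parent given as % of eluted radioactivity or of initial sample. Compared with radio-HPLC; mono-exponential fit.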

A short description of series [20]: Biodistribution in baboon kidney at 276 +/- 60 MBq, iv measured at 10 mins by PET analysis. It is filed as ADME, organism-based. The settings on record: papio anubis, in vivo. The method, boiled down:
as §1

Series [21] can be described thus: Biodistribution in baboon kidney at 276 +/- 60 MBq, iv measured at 90 mins by PET analysis. The class given is ADME, organism-based. Conditions: papio anubis, in vivo, 1.5 h. The method, boiled down: as §1
Series [22] in a line: Biodistribution in baboon gallbladder at 276 +/- 60 MBq, iv measured at 42 mins by PET analysis. The class given is ADME, organism-based, Gall bladder. The settings on record: papio anubis, in vivo, 0.7 h. The method, boiled down:
as §1

Series [23] can be described thus: Metabolic stability of the compound in baboon plasma assessed as compound remaining by SPE method. It is filed as ADME, cell-free. The settings on record: papio anubis. The method, boiled down:
as §5

The nature of series [24]: Drug recovery in baboon by SPE method. The class given is ADME, organism-based. The settings on record: papio anubis, in vivo; read-out: Drug recovery. The method, boiled down:
as §5

Series [25] is described as follows: Biodistribution in baboon lung at 276 +/- 60 MBq, iv up to 90 mins by PET analysis. The class given is ADME, organism-based. Conditions: papio anubis, in vivo, 1.5 h. The method, boiled down:
as §1

The next series has as its system Brain. Kind of series: Metabolic stability of the compound in Sprague-Dawley rat brain homogenate at 37 kBq at 37 degC by radio-HPLC analysis. The class given is ADME, tissue-based. The method, boiled down:
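Rat brain sonicated in 0.1 M potassium phosphate, pH 7.4, at 4°C and spiked with 37 kBq [18F]DPA-714. Aliquots extracted with acetonitrile at time zero and after 180 min at 37°C. Analysed by radio-HPLC.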

Series [26] in a line: Chemical stability of the compound in saline. The settings on record: buffer. The class given is physicochemical.
Series [27] is described as follows: Drug metabolism in baboon urine assessed as compound remaining measured at 180 mins by radio-HPLC analysis. It is filed as ADME, tissue-based. The settings on record: papio anubis, read-out: Stability. The method, boiled down:
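Baboon urine collected by catheter at 180 min after injection. 1 mL injected directly onto the plasma radio-HPLC system (C18, 0.1% TFA water/acetonitrile gradient).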

The test system of a further series is Plasma. Kind of series: Metabolic stability of the compound in Sprague-Dawley rat plasma at 20 kBq/ml at 37 degC by radio-HPLC analysis. The class given is ADME, cell-free. The method, boiled down: as §3
Series [28] in a line: Retention time in baboon plasma treated with [18F]DPA-714 by radio-HPLC analysis. The class given is ADME, cell-free. The settings on record: papio anubis. The method, boiled down:
as §2

Usually half-life stands for the time in which the quantity being followed falls by half. A low value points to rapid decline.

`CCN(CC)C(=O)Cc1c(-c2ccc(OCCF)cc2)nn2c(C)cc(CO)nc12`: in [1], the Retention_time worked out at 16.87 min. For the same compound, the Drug metabolism entry in the series with Liver microsome was “metabolite_detected”.

Consider `CCN(CC)C(=O)Cc1c(-c2ccc(OCCF)cc2)nn2c(CO)cc(C)nc12`, for which, in series [1], the Retention_time is recorded as 15.85 min. The Drug metabolism entry with Liver microsome is recorded as “metabolite_detected”.

Turning to `CCN(CC)C(=O)Cc1c(-c2ccc(OCC[18F])cc2)nn2c(C)cc(C)nc12` [DPA-714 F-18], the SUVmax in series [2] came to 7.42; in [5], 7.57; in [12] it was 1.99; in series [13], 6.5; in series [15] it was 6.28; in series [16], 1.93. The SUVmax amounted to 12.7 in series [20], 7.31 in series [22] and 5.67 in series [25]. The Drug uptake result in series [3] is given as “Active”. Also, the remaining at 0.5 h in series [4] was 46%. The Stability in series [6] is 190 min; in series [23], 95%; in the series on Brain, 180 min; in [26], “Stable”; with Plasma, 180 min. The same compound returned a Retention_time in series [7] of 10.083 min. Also, the tissue uptake at 2 h was determined as 35% in series [8], 65% in [9], 85% in series [14] and 15% in series [18]. Further, the half-life is 19 min in [10] and 12 min in [19]. In series [11], the remaining at 2 h was determined as 11%. In [17], the Kp at 2 h amounted to 11. Besides, the SUV in [21] is reported as 4.6. The recovery in series [24] was determined as 94%. In series [27], the remaining at 3 h is < 2%.

Take `CCN(CC)C(=O)Cc1c(-c2ccc(O)cc2)nn2c(C)cc(C)nc12`: the Retention_time in series [1] worked out at 15.05 min. Also, the Drug metabolism entry with Liver microsome was “metabolite_detected”.

Take `CCNC(=O)Cc1c(-c2ccc(OCC[18F])cc2)nn2c(C)cc(CO)nc12`: in series [28], the Retention_time amounted to 7.25 min.
